Our source for the IC50 values is ChEMBL document CHEMBL1154850, “Dragonamide E, a modified linear lipopeptide from Lyngbya majuscula with antileishmanial activity” (J Nat Prod, 2010).

Molecules are shown by their SMILES. Square brackets hold non-standard residues; d marks the D form. Peptide text beside a SMILES is read from it. * marks the point of attachment. NMeF = CN[C@@H](Cc1ccccc1)C(=O)O; NMeV = CN[C@H](C(=O)O)C(C)C; X1 = C#CCCCC[C@H](C)C(=O)*; X2 = C#CCCC/C=C(\C)C(=O)*

Holding throughout (assay type): functional, organism-based
One test deals with Leishmania donovani. Kind of test: Antileishmanial activity against Leishmania donovani LD-1S/MHOM/SD/00-1S amastigotes after 72 hrs by PicoGreen fluorescence assay. Summed up:
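Axenic amastigotes of WHO reference strain LD-1S/MHOM/SD/00-strain 1S; assay run as in earlier work.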

A further test concerns Trypanosoma cruzi. Kind of test: Antiparasitic activity against Trypanosoma cruzi Tulahuen C4 infected african green monkey Vero cells expressing beta-galctosidase after 5 days. To be noted: 120 h. The gist of the method:
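Parasite is a transgenic β-galactosidase-expressing Trypanosoma cruzi, Tulahuen strain clone C4; assay run as in earlier work.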

Another test concerns Plasmodium falciparum. The experiment in a line: Antimalarial activity against chloroquine-resistant Plasmodium falciparum Indochina W2 infected human erythrocytes assessed as uptake of PicoGreen after 48 hrs. To be noted: Indochina W2, 48 h.

Consider `C[C@@H]1[C@H](O)[C@@H](C)/C=C/C=C/C=C/C=C/C=C/C=C/C=C/[C@H](O[C@@H]2O[C@H](C)[C@@H](O)[C@H](N)[C@@H]2O)C[C@@H]2O[C@](O)(C[C@@H](O)C[C@@H](O)[C@H](O)CC[C@@H](O)C[C@@H](O)CC(=O)O[C@H]1C)C[C@H](O)[C@H]2C(=O)O` [AMPHOTERICIN B], for which the IC50 (in general, the concentration that inhibits the measured activity by half) in the test with Leishmania donovani came to 0.1 µM.

Regarding `C#CCCCC[C@H](C)C(=O)N(C)[C@H](C(=O)N(C)[C@H](C(=O)N(C)[C@H](C(=O)N(C)[C@@H](Cc1ccccc1)C(N)=O)C(C)C)C(C)C)C(C)C` [DRAGONAMIDE A] (X1-[NMeV][NMeV][NMeV][NMeF]-NH2), the IC50 with Leishmania donovani was 6.5 µM; in the test with Trypanosoma cruzi, more than 10 µM; in the test on Plasmodium falciparum, more than 10 µM.

For `C#CCCCC[C@H](C)C(=O)N(C)[C@H](C(=O)N(C)[C@H](C(=O)N(C)[C@H](C(=O)N(C)[C@H](C(N)=O)C(C)C)C(C)C)C(C)C)C(C)C` [DRAGONAMIDE B] (X1-[NMeV][NMeV][NMeV][NMeV]-NH2), the IC50 with Leishmania donovani, in the test on Trypanosoma cruzi and with Plasmodium falciparum was more than 10 µM each time.

Turning to `C#CCCC/C=C(\C)C(=O)N(C)[C@H](C(=O)N(C)[C@H](C(=O)N(C)[C@H](C(=O)N(C)[C@@H](Cc1ccccc1)C(N)=O)C(C)C)C(C)C)C(C)C` [DRAGONAMIDE E] (X2-[NMeV][NMeV][NMeV][NMeF]-NH2), the half-maximal inhibitory concentration (IC50) was 5.1 µM with Leishmania donovani, more than 10 µM in the test with Trypanosoma cruzi and more than 10 µM in the test with Plasmodium falciparum.

As to `C/C(=C\C=C\C[C@H](C)C(Cl)(Cl)Cl)C(=O)N[C@H](c1nccs1)C(C)C` [HERBAMIDE B], the IC50 in the test on Leishmania donovani is 5.9 µM; in the test on Trypanosoma cruzi, more than 10 µM; with Plasmodium falciparum, more than 10 µM.

Regarding `CC1CS(=O)(=O)CCN1/N=C/c1ccc([N+](=O)[O-])o1` (centres undefined) [NIFURTIMOX], the IC50 in the test with Trypanosoma cruzi was determined as 13.5 µM.
